Experimental data collected from several papers.
Each line is one published result; the experiments were not run side by side.
Target: Cytochrome P450 3A4 (CYP3A4, Homo sapiens, UniProt P08684)
Observed: enzyme activity
Action: inhibitor

| Structure (SMILES) | assay | test system | conditions | endpoint | result |
| --- | --- | --- | --- | --- | --- |
| Nc1nc(N)c2nc(CNc3ccc(C(=O)c4ccccc4)cc3)cnc2n1 | luciferase |  |  | IC50 | 43700 nM |
| COc1ccn2c(Nc3ccccc3F)c(-c3ccncn3)nc2c1 |  |  |  | IC50 | 270 nM |
| COc1ccc2c(Cc3ccccc3F)c3[n+](cc2c1OC)CCc1cc2c(cc1-3)OCO2 |  |  |  | IC50 | 800 nM |
| O=C(NCCN1CCCC1)c1cc(-c2ccc(CN3CCOCC3)cc2)nc2ccc(F)cc12 |  | human, liver microsomes | midazolam probe | IC50 | > 100000 nM |
| COC(=O)C1CCN(C(=O)c2ccc(SCc3cnc4nc(N)nc(N)c4n3)nc2)CC1 | luciferase |  |  | IC50 | 11700 nM |
| CC1=CC(=O)C(C(C)C)=CC1=O | fluorescence |  | pH 7.4 | IC50 | 1200 nM |
| COc1ccc2c(Cc3ccccc3F)c3n(c(=O)c2c1OC)CCc1cc2c(cc1-3)OCO2 |  |  |  | IC50 | 2700 nM |
| Nc1nc(N)c2nc(C(=O)NCc3cccc(C(F)(F)F)c3)cnc2n1 | luciferase |  |  | IC50 | 13800 nM |
| CCc1cc(/C(C)=N/OCc2ccc(C3CCCCC3)c(C(F)(F)F)c2)ccc1CN1CC(C(=O)O)C1 |  | human, liver microsomes | 20 min, testosterone probe | IC50 | 600 nM |
| CCCCC1=NC2(CCCC2)C(=O)N1Cc1ccc(-c2ccccc2S(=O)(=O)Nc2noc(C)c2C)c(COCC)c1 |  |  |  | Ki | 6.33 µM |
| Cc1ccc2nc(-c3ccccc3)c(CNc3ccc(F)cc3)n2c1 |  |  |  | IC50 | 270 nM |
| COc1cc2c(c(OC)c1OC)-c1c(cc3c(c1OC)OCO3)C[C@H](C)[C@](C)(O)[C@H]2OC(=O)c1ccccc1 |  |  | 15 min, pH 7.4 | IC50 | 140 nM |
